Read-outs that look alike come from different tables or passages of the source.

Assay [1] concerns the target T1, urease (Canavalia ensiformis, UniProt P07374). In words: Urease inhibitory assay. The format is biochemical. Summed up:
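Urease in pH 8.2 buffer (0.01 M K2HPO4·3H2O, 1 mM EDTA, 0.01 M LiCl) with 100 mM urea, incubated 15 min at 30 °C with test compound added from a 1 mM solution. Ammonia detected by indophenol: alkali (0.5% NaOH, 0.1% active chloride NaOCl) plus phenol reagent (1% phenol, 0.005% nitroprusside). A630 read after 50 min as change per min; triplicate; acetohydroxamic acid standard; % inhibition.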

For assay [2], the target named is T1, urease. Nature of the assay: Kinetic study of urease inhibition. The format is biochemical.
The subject of assay [3] is MCF-7 (human breast adenocarcinoma). Nature of the assay: Cell viability in treated cell lines. The format is cell-based. The note with it: MCF7, 72 h. The gist of the method: (§1)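 Cells were kept in RPMI 1640 with 10% FCS and penicillin/streptomycin at 37 °C, 5% CO2. They were seeded at 6000 cells/well, held 24 h, then given test compound at 0, 15.62, 31.25, 62.5, 125, 250, 500 and 1000 […] for 72 h. MTT (5 mg/mL) was added for 4 h, formazan dissolved in DMSO, and A570 read. Treatment was done in triplicate. EC50 came from sigmoidal variable-slope nonlinear regression of % growth inhibition.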

In the next assay the test system is HeLa (cervical cancer). In words: Cell viability in treated cell lines. The format is cell-based. The note with it: Homo sapiens, 72 h, read-out: EC50 HeLa. Summed up: as §1
Assay [4] deals with MCF-7 cells. Nature of the assay: Late apoptosis study. It counts as cell-based, human. The note with it: treated at EC50 of 72 h, 36 h incubation. The gist of the method:
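MCF-7 cells were seeded at 2 × 10^4 on chamber slides and held 24 h at 37 °C, then exposed to test compound for 36 h; untreated cells served as control. Cells were fixed in 4% paraformaldehyde/PBS (pH 7.4) for 25 min at 4 °C and permeabilised with 0.2% Triton X-100 for 5 min. DNA ends were labelled with rTdT/nucleotide mix at 37 °C in the dark. Diluted SSC was added, and nuclei were counterstained with PI (1 μg/mL, 15 min, RT). FITC signal was imaged by high-content microscopy.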

Assay [5] deals with MCF-7 cells. In words: Early apoptosis study. The format is cell-based, human. The note with it: treated at EC50 of 72 h for 6 and 9 h. The gist of the method: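 MCF-7 cells were seeded at 10,000 cells/well and held 24 h at 37 °C. The medium was replaced with test compound, alongside a positive control and an untreated control, for 6 and 9 h. Cells were stained with Annexin V-FITC (green) and PI (red) in binding buffer for 10 min at 37 °C. They were imaged by widefield high-content imaging to score early versus late apoptosis and necrosis.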

T1 sequence (P07374 whole entry, looked up): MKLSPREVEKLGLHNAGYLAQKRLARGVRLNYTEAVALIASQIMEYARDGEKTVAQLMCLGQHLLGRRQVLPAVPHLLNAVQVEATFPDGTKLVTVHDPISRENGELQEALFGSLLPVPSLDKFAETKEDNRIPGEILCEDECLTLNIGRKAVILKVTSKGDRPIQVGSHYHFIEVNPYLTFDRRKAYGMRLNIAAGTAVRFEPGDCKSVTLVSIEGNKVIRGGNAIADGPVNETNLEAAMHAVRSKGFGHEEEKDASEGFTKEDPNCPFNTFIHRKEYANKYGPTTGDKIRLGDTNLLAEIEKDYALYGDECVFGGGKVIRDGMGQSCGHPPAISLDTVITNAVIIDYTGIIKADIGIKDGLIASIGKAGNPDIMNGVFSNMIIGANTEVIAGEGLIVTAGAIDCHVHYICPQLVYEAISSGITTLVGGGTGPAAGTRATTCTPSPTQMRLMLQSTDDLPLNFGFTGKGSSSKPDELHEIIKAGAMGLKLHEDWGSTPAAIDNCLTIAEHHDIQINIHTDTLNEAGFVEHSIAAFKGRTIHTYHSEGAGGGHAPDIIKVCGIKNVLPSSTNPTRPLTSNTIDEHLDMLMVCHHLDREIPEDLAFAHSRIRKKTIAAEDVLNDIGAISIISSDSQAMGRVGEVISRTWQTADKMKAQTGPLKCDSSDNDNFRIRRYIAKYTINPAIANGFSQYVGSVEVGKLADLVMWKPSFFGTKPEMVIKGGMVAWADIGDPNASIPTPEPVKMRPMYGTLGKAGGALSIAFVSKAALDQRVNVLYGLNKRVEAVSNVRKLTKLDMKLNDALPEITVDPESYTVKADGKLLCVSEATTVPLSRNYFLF

In general, IC50 refers to the concentration at which inhibition is half-maximal. In general, Ki refers to a dissociation constant, usually derived from enzyme kinetics or from competition with a known ligand. Low readings indicate a stronger hold on the target, high ones a looser hold on the target. In general, Vmax refers to the rate approached at saturating substrate. One may read the EC50 as the concentration needed to bring the measured effect to its halfway point. In turn, `COc1ccc(C2CC(c3ccccc3O)=NN2c2ccccc2)cc1OC` (stereo not shown) [Compound 2g, 1-Phenyl-3(2-hydroxy-phenyl)-5-(3,4-dimethoxyphenyl)-2-pyrazoline] displayed an IC50 against urease [1] of 9.13 ± 0.25 µM. This molecule displayed a Ki on urease [2] of 19.1 µM. For the same molecule, the mode of inhibition entry on urease [2] (urease) is on record as “competitive inhibition”. Also, the Vmax at urease [2] (urease, at a 20 μM inhibitor concentration) stood at 5.76 µM/min. For the same molecule, the EC50 (in assay [3] (read-out: EC50 MCF-7); in the assay with HeLa (cervical cancer)) was > 500 µM each time.

For the molecule `CCCCCOC(=O)Nc1nc(=O)n([C@@H]2O[C@H](C)[C@@H](O)[C@H]2O)cc1F` [CP, capecitabine, reference compound], the EC50 in assay [3] (read-out: EC50 on MCF-7) worked out at 980 µM. Besides, the “DNA fragmentation (TUNEL, green stain of nuclei)” value with MCF-7 cells [4] is “green-stained nuclei were observed”.

Consider `Oc1ccccc1C1=NN(c2ccccc2)C(c2ccccc2)C1` (stereo not shown) [Compound 2l, 1-Phenyl-3(2-hydroxy-phenyl)-5-phenyl-2-pyrazoline], for which, on urease [1] (pH 8.2, 30 °C, 100 mM urea), the “urease IC50 ± SEM” value is listed as “NA* ^a”. Also, the figures for the EC50 (in assay [3] (read-out: EC50 MCF-7); with HeLa (cervical cancer)) were 120 ± 0.1 µM and 510 µM, respectively. For the same molecule, the “DNA fragmentation (TUNEL, green stain of nuclei)” value in the assay on MCF-7 cells [4] was “morphologically detectable (green)”. The “mode of MCF-7 cell death (Annexin V-FITC/PI staining)” value with MCF-7 cells [5] was “induce early apoptosis”.

In the case of `COc1cc(C2CC(c3ccccc3O)=NN2c2ccccc2)cc(OC)c1OC` (stereo not shown) [Compound 2d, 1-Phenyl-3(2-hydroxy-phenyl)-5-(3,4,5-trimethoxyphenyl)-2-pyrazoline], the IC50 against urease [1] was 13.3 ± 0.25 µM. In addition, the EC50 (in assay [3] (read-out: EC50 MCF-7); in the assay with HeLa (cervical cancer)) was > 500 µM throughout.

Take `CC(=O)Nc1ccc(C2CC(c3ccccc3O)=NN2c2ccccc2)cc1` (stereo not shown) [Compound 2j, 1-Phenyl-3(2-hydroxy-phenyl)-5-(4-acetamidophenyl)-2-pyrazoline]: the IC50 on urease [1] is 13.7 ± 0.47 µM. For the same molecule, the EC50 (in assay [3] (read-out: EC50 MCF-7); in the assay on HeLa (cervical cancer)) was > 500 µM each time.

On to `Oc1ccccc1C1=NN(c2ccccc2)C(c2ccc(Br)cc2)C1` (stereo not shown) [Compound 2c, 1-Phenyl-3(2-hydroxy-phenyl)-5-(4-bromo-phenyl)-2-pyrazoline], for which the IC50 against urease [1] is 12.6 ± 0.43 µM. In addition, the EC50 (in assay [3] (read-out: EC50 MCF-7); in the assay on HeLa (cervical cancer)) was > 500 µM in each case.

In turn, `COc1ccc(C2CC(c3ccccc3O)=NN2c2ccccc2)cc1` (stereo not shown) [Compound 2e, 1-Phenyl-3(2-hydroxy-phenyl)-5-(4-methoxyphenyl)-2-pyrazoline] returned an IC50 on urease [1] of 15.4 ± 0.38 µM. The EC50 (in assay [3] (read-out: EC50 MCF-7); in the assay with HeLa (cervical cancer)) was > 500 µM each time.

As for `Cc1ccc(C2CC(c3ccccc3O)=NN2c2ccccc2)c(C)c1` (stereo not shown) [Compound 2p, 1-Phenyl-3(2-hydroxy-phenyl)-5(2,4-dimethyl-phenyl)-2-pyrazoline], at urease [1], inhibition was half-maximal at 12.2 ± 0.38 µM (IC50). For the same molecule, the 50% effective concentration (EC50) (in assay [3] (read-out: EC50 MCF-7); in the assay on HeLa (cervical cancer)) was > 500 µM in each case.

In turn, `O=C(O)c1ccc(C2CC(c3ccccc3O)=NN2c2ccccc2)cc1` (stereo not shown) [Compound 2h, 1-Phenyl-3(2-hydroxy-phenyl)-5-(4-carboxyphenyl)-2-pyrazoline] showed an IC50 at urease [1] of 11.3 ± 0.51 µM. Moreover, the concentration giving a half-maximal response (EC50) (in assay [3] (read-out: EC50 MCF-7); in the assay on HeLa (cervical cancer)) was > 500 µM throughout.

For the origin of these results see publication PMC8811919 (ACS Omega, 2022).
